According to ChEMBL document CHEMBL4513216, “Probing the Open Global Health Chemical Diversity Library for Multistage-Active Starting Points for Next-Generation Antimalarials” (ACS Infect Dis, 2020):

Test: Toxicity liver stage against HepG2, at 10uM
Format: cell-based
Set-up: test concentration 10 uM, cell line HepG2-A16-CD81EGFP
Details: human, HepG2-A16-CD81EGFP cells; read-out: INHIBITION
Summary of the method: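 Uninfected HepG2-A16-CD81EGFP cells, 3 × 10^3 per well, 1536-well, plated on prespotted compound at 10 μM final, parasite-free screening media added to match infected plates; puromycin 10 μM positive, DMSO 0.5% negative; run in parallel with 48 h PbLuc assay at 37 °C, 5% CO2; viability by CellTiter-Glo luminescence, normalized to controls.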

Going from CS(=O)(=O)N1CCN(Cc2ccc(F)cc2Br)CC1 to COC(=O)c1cccc(NC(=O)CN2CCN(S(C)(=O)=O)CC2)c1, the cytotoxicity at 10 µM rises from 0.0667% to 11.3%.

Compared with CC(C)(C)c1cn(C[C@H]2CC3CCN2C[C@@H]3C(=O)N2CCOCC2)nn1 (stereo partly specified), CC(=O)N1CCCC1c1ccc(CN2CCOCC2)cn1 (stereo unspecified) is higher in cytotoxicity at 10 µM: -3.37% for the first, 5.83% for the second.

First: COC1CN(CCO)S(=O)(=O)c2ccccc21 (stereo unspecified)
Second: COc1c(CNC2CCCc3ccccc32)c(C(C)C)nn1C (stereo unspecified)
The cytotoxicity at 10 µM of the first is higher: 3.54% for the first, -2.9% for the second.

First: O=C(NC1CC1)c1nc(COc2ccc3c(c2)OCO3)no1
Second: COc1ccc2c(c1)OCC(CNC1CCc3ncnn3C1)=C2 (stereo unspecified)
The cytotoxicity at 10 µM of the first is lower: 3.97% for the first, 4.4% for the second.

First: COC(=O)N1CCC(CNC(=O)C2CCN(S(C)(=O)=O)CC2)CC1
Second: COC(C(=O)NC1CCN(S(C)(=O)=O)CC1)c1ccccc1 (stereo unspecified)
The cytotoxicity at 10 µM of the first is higher: -2.72% for the first, -4.68% for the second.

Compared with O=C(CC1CCC2(CC1)CCN(Cc1nccs1)CC2)N1CC=CC1, O=C(CCc1nccs1)N1CCN(c2ccc(Cl)cn2)CC1 is higher in cytotoxicity at 10 µM: -4.35% for the first, 0.665% for the second.

First: CCc1ccc(-n2c(=O)[nH]c3nc(N4CCSCC4)ncc3c2=O)cc1
Second: Cc1csc2ncc(-c3ccnc(N4CCN(C)CC4)n3)c(=O)n12
The cytotoxicity at 10 µM of the first is lower: -4.14% for the first, 9.43% for the second.

Going from N#Cc1cc(C#N)c(SCC(=O)Nc2ccc(F)cc2)nc1N to CNCc1cc(F)ccc1Oc1ccc(Cl)cc1, the cytotoxicity at 10 µM falls from -0.506% to -8.74%.

Compared with CCN(CC)c1ncnc2c(C)nn(CC)c12, CCN(CCC(=O)OC)S(=O)(=O)c1cnc2c(c1)c(C)nn2C is lower in cytotoxicity at 10 µM: -2.01% for the first, -15.2% for the second.

Compared with Cc1cn[nH]c1C1COCCN1Cc1c[nH]cn1 (stereo unspecified), COc1cccc(-c2ncc(CN3CCOCC(O)C3)s2)c1 (stereo unspecified) is lower in cytotoxicity at 10 µM: -1.3% for the first, -7.19% for the second.

Compared with Cc1cccc(-c2nccnc2C2CCCN(C)C2)c1C (stereo unspecified), Cc1cccc(C2CCCN2Cc2nc(N)nc(N(C)C)n2)c1C (stereo unspecified) is lower in cytotoxicity at 10 µM: 5.62% for the first, -12.5% for the second.

Compared with Cc1noc(C)c1-c1ccnc(C2CCN(S(=O)(=O)N(C)C)CC2)c1, Cc1noc(C(C)N2CCC(c3nc4ccccc4[nH]3)CC2)n1 (stereo unspecified) is higher in cytotoxicity at 10 µM: -25% for the first, -6.4% for the second.

Going from CNc1cncc(C2CCCN2S(=O)(=O)c2ccc(F)cc2)n1 (stereo unspecified) to CNc1cccc(C2CCCN(C(=O)c3cccnc3)C2)n1 (stereo unspecified), the cytotoxicity at 10 µM falls from -3.21% to -16.6%.

First: COc1ccc(CN2CCC(c3nccnc3-n3ccnc3)CC2)cc1
Second: CN1CCC(n2nc(Cc3cccc(Cl)c3)nc2Cn2ccnc2)CC1
The cytotoxicity at 10 µM of the first is lower: -27.4% for the first, 10.8% for the second.

First: CN(C)Cc1ccnc(C2CN(Cc3nccs3)CCO2)n1 (stereo unspecified)
Second: CN(C)Cc1ccnc(C2CCCN2Cc2ccc3ncccc3c2)n1 (stereo unspecified)
The cytotoxicity at 10 µM of the first is lower: -2.61% for the first, 0.026% for the second.

Compared with CNC(=O)C1(c2cnccn2)CCCN1C(=O)c1ccccc1 (stereo unspecified), CCOC(=O)C1(Cc2ccccc2)CCCN(Cc2nccn2CC)C1 (stereo unspecified) is higher in cytotoxicity at 10 µM: -20.6% for the first, 8.82% for the second.

First: COc1cc2nc3n(c(=O)c2cc1OC)CCN(C(=O)C1CC1)CC3
Second: COc1ccc(CN2CC[C@H](NC(C)=O)[C@@H](O)CC2)c(OC)c1
The cytotoxicity at 10 µM of the first is lower: -13.6% for the first, -7.49% for the second.

Going from CC(C)C(=O)N1CCC(c2nc(O)cc(-c3ccncc3)n2)CC1 to O=C(c1ccno1)N1CCc2ncnc(-c3ccncc3)c2CC1, the cytotoxicity at 10 µM rises from -5.41% to 6.59%.

Compared with CCOC(=O)[C@H]1CNC[C@@H]1C(F)(F)F, CC(O)CN1CCC(CNCc2cccc(OC(F)(F)F)c2)CC1 (stereo unspecified) is lower in cytotoxicity at 10 µM: 7.06% for the first, -7.95% for the second.

First: O=c1cc(CN(CCO)C2CC2)nc2ccc(Br)cn12
Second: COc1ccc(CN(Cc2cncn2C)CC2CCCO2)cc1 (stereo unspecified)
The cytotoxicity at 10 µM of the first is higher: 12.5% for the first, -4.47% for the second.

Going from CC(C)c1nn(C)c(N(C)C)c1CNC1CCCOc2ccccc21 (stereo unspecified) to COc1ccccc1C1(CNc2ccnc(C(=O)N(C)C)c2)CC1, the cytotoxicity at 10 µM rises from -13.1% to -1.67%.

Compared with CC(C(=O)Nc1cccc(C(F)(F)F)c1)N(C)CCN1CCOCC1 (stereo unspecified), COc1cc(F)ccc1C(C(=O)O)N(C)CCN1CCOCC1 (stereo unspecified) is lower in cytotoxicity at 10 µM: 9.54% for the first, -12.9% for the second.

Going from N#Cc1ccc(Cl)cc1N1CCC(OC2CCOCC2)CC1 to CC(=O)NCC1CCN(C(=O)c2c[nH]c3cc(Cl)ccc23)CC1, the cytotoxicity at 10 µM rises from 3.99% to 7.07%.

Going from Cc1cc(C2CCCN2C(=O)CN2CCc3ccccc32)on1 (stereo unspecified) to Cc1cc(C(=O)N2CCCCC2c2nc(C)cs2)[nH]n1 (stereo unspecified), the cytotoxicity at 10 µM falls from 2.74% to -8.13%.

Going from COC(CNC(=O)CNC(=O)c1ccccc1)c1cccc(Cl)c1 (stereo unspecified) to O=C(C(CNCc1ccccc1O)c1ccccc1)N1CCOCC1 (stereo unspecified), the cytotoxicity at 10 µM falls from 5.61% to -0.138%.

Going from Cc1csc(CNCC2CCCN(C(=O)OC(C)(C)C)C2)n1 (stereo unspecified) to Cc1csc(CN2CCC[C@]3(C[C@H](Oc4ccccn4)CO3)C2)n1, the cytotoxicity at 10 µM falls from -6.82% to -14%.

Compared with Cc1nnc2n1CCN(CC(=O)NC(C)c1cccc3ccccc13)C2 (stereo unspecified), CCn1c(C(=O)N2CCN(CC(C)O)CC2)cc2ccccc21 (stereo unspecified) is lower in cytotoxicity at 10 µM: 7.15% for the first, -8.96% for the second.

First: CCc1nc(C2CCCN(c3nccc(N4CCCC4)n3)C2)no1 (stereo unspecified)
Second: CC(C)c1nccn1-c1cccc(C2CCCN(C3CCCC3)C2)n1 (stereo unspecified)
The cytotoxicity at 10 µM of the first is higher: 19% for the first, 7.1% for the second.

Compared with CS(=O)(=O)CCC(=O)Nc1cc(Cl)c(Cl)cn1, CC(C)NC(=O)CS(=O)(=O)Cc1cc(Cl)c2c(c1)OCCO2 is lower in cytotoxicity at 10 µM: 4.52% for the first, -4.53% for the second.

Going from CCOc1cncc(N2CCOCC2)n1 to Cc1cc(CNC(=O)NC(C)c2ccc(N3CCOCC3)cc2)no1 (stereo unspecified), the cytotoxicity at 10 µM falls from 3.18% to -17.4%.

Going from CNS(=O)(=O)c1cccc(C(C)NCc2ccc(C)o2)c1 (stereo unspecified) to O=C(CCNS(=O)(=O)c1ccc(F)c(F)c1)NCc1ccoc1, the cytotoxicity at 10 µM rises from -3.69% to 11.2%.

Compared with CC(C)(C)c1nnc(CNc2cc(F)ccc2OCC2CCCO2)o1 (stereo unspecified), COc1ccc(F)cc1C(=O)N(C)Cc1cc(C)on1 is lower in cytotoxicity at 10 µM: 3.06% for the first, 0.35% for the second.

Compared with COCCNC(=O)c1cc(F)ccc1NS(C)(=O)=O, Cc1oc(C(=O)O)cc1S(=O)(=O)Nc1ccc(Cl)c(F)c1 is lower in cytotoxicity at 10 µM: -1.23% for the first, -5.92% for the second.

Going from NS(=O)(=O)NCC1(c2ccccc2Br)CC1 to O=C(NCC1(Sc2ccccc2)CC1)c1ccc(=O)[nH]n1, the cytotoxicity at 10 µM falls from 2.91% to 1.52%.

First: Cc1nc(NC(=O)NC(CS(C)(=O)=O)c2ccccc2)sc1C (stereo unspecified)
Second: Cc1cccc(C(=O)NCc2cccnc2N(C)C)n1
The cytotoxicity at 10 µM of the first is lower: -1.32% for the first, 0.72% for the second.

Compared with CN1CCN(c2ccc(Cl)cc2NC(=O)c2ccco2)CC1, CN1CCN(c2ccccc2NC(=O)NCCc2ccc(O)cc2)CC1 is higher in cytotoxicity at 10 µM: -2.14% for the first, -0.37% for the second.

First: COCCN1CCC(c2nc3ccccc3[nH]2)CC1
Second: Nc1nc(CN2CCCC(Cn3cncn3)C2)nc2ccccc12 (stereo unspecified)
The cytotoxicity at 10 µM of the first is higher: 0.575% for the first, -8.21% for the second.

First: CCCn1nnnc1CN(c1ccc(C)cc1)C(C)C
Second: Cc1nn(C)cc1-c1ccnc(N(C)Cc2cccs2)n1
The cytotoxicity at 10 µM of the first is lower: 4.15% for the first, 19% for the second.

Going from Cc1cc(CN2CCc3nn(C(C)C)c(=O)cc3C2)no1 to Cc1ccc(-n2cc(CN3CCOCC(CN(C)C)C3)cn2)cc1C (stereo unspecified), the cytotoxicity at 10 µM falls from -13.8% to -19.8%.

Going from O=C(NCc1ccccc1F)N1CCC(C2OCCO2)CC1 to O=C(NCc1nnc2n1CCCCC2)N1CCc2sccc2C1, the cytotoxicity at 10 µM falls from 2.76% to 0.553%.

Compared with CCn1ncnc1CN1CCc2[nH]cnc2C1c1ccccn1 (stereo unspecified), Cn1nnc2c1CCN(Cc1ccncc1)C2COCC1CC1 (stereo unspecified) is higher in cytotoxicity at 10 µM: -9.38% for the first, 5.29% for the second.

First: CCc1noc(C2CC(=O)N(CCN(C)C)C2)n1 (stereo unspecified)
Second: CCCc1n[nH]c(C2CN(CCCS(C)(=O)=O)CCO2)n1 (stereo unspecified)
The cytotoxicity at 10 µM of the first is lower: -10.1% for the first, -2.38% for the second.

Compared with CC(C)c1cc(C(=O)N2CCNCC2C(=O)NCc2ccncc2)on1 (stereo unspecified), CCSc1ccc(NC(=O)N2CCCC2c2ccncc2)cn1 (stereo unspecified) is lower in cytotoxicity at 10 µM: -7.6% for the first, -8.88% for the second.

Compared with O=C(C(c1ccc(F)cc1)N1CCCCC1)N1CCn2cncc2C1 (stereo unspecified), c1cn(-c2ccc(CN3CCCC3)cc2)c(-c2cc3n(n2)CCNC3)n1 is lower in cytotoxicity at 10 µM: -0.628% for the first, -14.3% for the second.

Compared with CCN(CC)Cc1cc(C(=O)N2CC(C)(C)[C@@](C)(O)C2)c(C)o1, CCC[C@@H]1CN(Cc2cc3c(cc2OC)OCO3)C[C@H]1C(=O)O is lower in cytotoxicity at 10 µM: 1.07% for the first, -2.7% for the second.

Compared with O=C(NC1CCCN(CCCc2ccccc2)C1)c1ccc(Cl)s1 (stereo unspecified), CC(Nc1cccc(CN2CCOC2=O)c1)C(=O)Nc1ccccc1 (stereo unspecified) is lower in cytotoxicity at 10 µM: 57.5% for the first, -6.42% for the second.

First: O=C(O)CSc1nnc(-c2ccco2)n1-c1ccccc1C(F)(F)F
Second: CC(=O)N1CCN(Cc2c(C)sc3ccccc23)CC(O)C1 (stereo unspecified)
The cytotoxicity at 10 µM of the first is lower: 3.41% for the first, 14.4% for the second.

Going from CC1(C)Cc2c(cnn2-c2cccc(F)c2)C(NC2CCSCC2)C1 (stereo unspecified) to CN(C)C(=O)CC1CC2(CCN(CC3CC3)CC2)c2cc(F)ccc21 (stereo unspecified), the cytotoxicity at 10 µM rises from -142% to 3.37%.

Going from CC(=O)N1C[C@H]2CNC[C@@]2(C(=O)NCCCOc2cccnc2)C1 to CC(=O)N1[C@H](Cn2cncn2)C[C@@H]2CN(Cc3cccnc3)CC[C@@H]21, the cytotoxicity at 10 µM rises from -7.52% to 3.16%.

Compared with O=C1CC[C@H]2CN(Cc3ncc[nH]3)CC[C@H]2N1CC1CCNCC1, c1cnc(N2CCO[C@H]3CN(CC4CC4)C[C@H]32)nc1 is lower in cytotoxicity at 10 µM: 11.6% for the first, 5.03% for the second.

First: CN(Cc1ccc(OCC(=O)N2CCOCC2)cc1)S(C)(=O)=O
Second: COc1ccc(N2CCN(C(=O)C3[C@H]4CNC[C@@H]34)CC2(C)C)cc1 (stereo partly specified)
The cytotoxicity at 10 µM of the first is lower: 4.64% for the first, 12.1% for the second.

Going from COCc1nc2ncc3c(=O)n(-c4ccc(C(C)=O)cc4)ccc3n2n1 to CNCc1ccc([C@@H]2CN(C(C)=O)C[C@H]2C(=O)N(C)C)cc1, the cytotoxicity at 10 µM rises from -7.03% to 3%.

Going from Cc1nnc(N2CCCC(CS(N)(=O)=O)C2)c(C#N)c1C (stereo unspecified) to Cc1ccc(N2CC[C@H]3OCC[C@@]3(C(=O)NC(C)C)C2)nn1, the cytotoxicity at 10 µM falls from 2.86% to -11.7%.

Compared with Cn1ccnc1CN1CCN(Cc2cc(C#N)ccc2F)CC1, Cn1ccnc1CN1CCC2(CCC(=O)N2CCN2CCCC2)CC1 is higher in cytotoxicity at 10 µM: -4.52% for the first, -0.171% for the second.

Going from Cc1cnn(CC2CN(CC(=O)N(C)Cc3cccs3)CCO2)c1 (stereo unspecified) to Cc1ccc(N2CCC3(CCN(C(=O)N(C)C)CC3)CC2)nn1, the cytotoxicity at 10 µM falls from 6.28% to 5.73%.

Cc1cccc(CN(Cc2cccnc2)C2CC(C)(C)NC(C)(C)C2)n1 gave a cytotoxicity at 10 µM of -5.11%.
